Laboratory results taken from ChEMBL document CHEMBL4689842, “EUbOPEN Chemogenomics Library wave 1” (2021).
Where “and” joins values, the source holds several entries; their conditions need not be identical. Identical values can stand only once.

Tested on: Fibroblast
Assay: Multiplex assay against human fibroblast
Type: toxicity, cell-based
Method in brief: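 On a CQ1 microscope at 37°C and 5% CO2, live cells were imaged after compound addition. They had been stained at seeding with Hoechst33342, BioTracker Green Microtubule Cytoskeleton Dye, MitoTracker Red and Annexin V Alexa Fluor 680. CellPathfinder machine-learning gating assigned cells to Hoechst high-intensity objects or normal cells, normal cells to healthy, pyknosed or fragmented nuclei, and pyknosed cells to mitotic or apoptotic. Tubulin, mitochondrial-mass and membrane-permeability phenotypes are per cents of healthy-nucleus cells.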

[1] = 12 h, 10 µM, compound concentration 10 uM, replicate 1
[2] = 12 h, 10 µM, compound concentration 10 uM, replicate 2
[3] = 24 h, 10 µM, compound concentration 10 uM, replicate 1
[4] = 24 h, 10 µM, compound concentration 10 uM, replicate 2
[5] = 12 h, 1 µM, compound concentration 1 uM, replicate 1
[6] = 12 h, 1 µM, compound concentration 1 uM, replicate 2
[7] = 24 h, 1 µM, compound concentration 1 uM, replicate 1
[8] = 24 h, 1 µM, compound concentration 1 uM, replicate 2
[9] = 48 h, 1 µM, compound concentration 1 uM, replicate 1
[10] = 48 h, 1 µM, compound concentration 1 uM, replicate 2
[11] = 48 h, 10 µM, compound concentration 10 uM, replicate 1
[12] = 48 h, 10 µM, compound concentration 10 uM, replicate 2

CN(C)c1ncnc(-c2ccc3nc(Nc4cc(CN5CCN(C(=O)CC(F)(F)F)CC5)ccn4)[nH]c3c2)c1Cl [BAY-440]
Population Apoptotic (%) [1]: 72% and 67% | Population Fragmented Nuclei (%) [1]: 31% and 20% | Population Healthy Nuclei (%) [1]: 51% and 62% | Population Hoechst High Intensity Objects (%) [1]: 10% and 13% | Population Membrane Permeable-Phenotype (%) [1]: 29% and 17% | Population Mitochondria Different-Phenotype (%) [1]: 6% and 3% | Population Mitotic Cells (%) [1]: 27% and 32% | Population Normal (%) [1]: 89% and 86% | Population Pyknosed Nuclei (%) [1]: 17% | Total Cell Count [1]: 282 and 187 | Population Apoptotic (%) [2]: 83% and 50% | Population Fragmented Nuclei (%) [2]: 48% and 40% | Population Healthy Nuclei (%) [2]: 41% and 50% | Population Hoechst High Intensity Objects (%) [2]: 24% and 35% | Population Membrane Permeable-Phenotype (%) [2]: 25% and 18% | Population Mitochondria Different-Phenotype (%) [2]: 33% and 18% | Population Normal (%) [2]: 75% and 64% | Population Pyknosed Nuclei (%) [2]: 10% and 9% | Population Tubulin-Different-Phenotype (%) [2]: 50% and 86% | Total Cell Count [2]: 77 and 68 | Population Apoptotic (%) [3]: 58% and 50% | Population Fragmented Nuclei (%) [3]: 31% and 22% | Population Healthy Nuclei (%) [3]: 55% and 67% | Population Hoechst High Intensity Objects (%) [3]: 14% and 11% | Population Membrane Permeable-Phenotype (%) [3]: 18% and 10% | Population Mitochondria Different-Phenotype (%) [3]: 7% and 0% | Population Mitotic Cells (%) [3]: 41% and 50% | Population Normal (%) [3]: 85% and 88% | Population Pyknosed Nuclei (%) [3]: 12% and 10% | Total Cell Count [3]: 290 and 193 | Population Apoptotic (%) [4]: 75% and 37% | Population Fragmented Nuclei (%) [4]: 52% and 48% | Population Healthy Nuclei (%) [4]: 39% and 32% | Population Hoechst High Intensity Objects (%) [4]: 37% and 36% | Population Membrane Permeable-Phenotype (%) [4]: 22% and 14% | Population Mitotic Cells (%) [4]: 25% and 62% | Population Normal (%) [4]: 62% and 63% | Population Pyknosed Nuclei (%) [4]: 8% and 18% | Total Cell Count [4]: 74 and 68

CN1CCN(CCOc2cc(OC3CCOCC3)c3c(Nc4c(Cl)ccc5c4OCO5)ncnc3c2)CC1 [SARACATINIB]
Population Apoptotic (%) [5]: 59% | Population Fragmented Nuclei (%) [5]: 22% | Population Healthy Nuclei (%) [5]: 49% | Population Hoechst High Intensity Objects (%) [5]: 10% | Population Membrane Permeable-Phenotype (%) [5]: 24% | Population Mitochondria Different-Phenotype (%) [5]: 9% | Population Mitotic Cells (%) [5]: 40% | Population Normal (%) [5]: 89% | Population Pyknosed Nuclei (%) [5]: 27% | Population Tubulin-Different-Phenotype (%) [5]: 43% | Population Apoptotic (%) [6]: 70% | Population Fragmented Nuclei (%) [6]: 9% | Population Healthy Nuclei (%) [6]: 72% | Population Membrane Permeable-Phenotype (%) [6]: 0% | Population Mitochondria Different-Phenotype (%) [6]: 23% | Population Mitotic Cells (%) [6]: 30% | Population Normal (%) [6]: 90% | Population Pyknosed Nuclei (%) [6]: 18% | Population Tubulin-Different-Phenotype (%) [6]: 10% | Population Apoptotic (%) [1]: 60% | Population Fragmented Nuclei (%) [1]: 20% | Population Healthy Nuclei (%) [1]: 57% | Population Hoechst High Intensity Objects (%) [1]: 13% | Population Membrane Permeable-Phenotype (%) [1]: 16% | Population Mitochondria Different-Phenotype (%) [1]: 21% | Population Mitotic Cells (%) [1]: 39% | Population Normal (%) [1]: 86% | Population Pyknosed Nuclei (%) [1]: 21% | Population Tubulin-Different-Phenotype (%) [1]: 91% | Population Apoptotic (%) [2]: 75% | Population Fragmented Nuclei (%) [2]: 9% | Population Healthy Nuclei (%) [2]: 71% | Population Hoechst High Intensity Objects (%) [2]: 7% | Population Membrane Permeable-Phenotype (%) [2]: 21% | Population Mitochondria Different-Phenotype (%) [2]: 100% | Population Mitotic Cells (%) [2]: 25% | Population Normal (%) [2]: 92% | Population Pyknosed Nuclei (%) [2]: 18% | Population Tubulin-Different-Phenotype (%) [2]: 100% | Population Apoptotic (%) [7]: 47% | Population Fragmented Nuclei (%) [7]: 22% | Population Healthy Nuclei (%) [7]: 61% | Population Hoechst High Intensity Objects (%) [7]: 12% | Population Membrane Permeable-Phenotype (%) [7]: 17% | Population Mitochondria Different-Phenotype (%) [7]: 6% | Population Mitotic Cells (%) [7]: 52% | Population Normal (%) [7]: 87% | Population Pyknosed Nuclei (%) [7]: 16% | Population Tubulin-Different-Phenotype (%) [7]: 35% | Population Apoptotic (%) [8]: 50% | Population Fragmented Nuclei (%) [8]: 14% | Population Healthy Nuclei (%) [8]: 67% | Population Hoechst High Intensity Objects (%) [8]: 8% | Population Membrane Permeable-Phenotype (%) [8]: 6% | Population Mitochondria Different-Phenotype (%) [8]: 13% | Population Mitotic Cells (%) [8]: 50% | Population Normal (%) [8]: 91% | Population Pyknosed Nuclei (%) [8]: 18% | Population Tubulin-Different-Phenotype (%) [8]: 4% | Population Apoptotic (%) [3]: 50% | Population Fragmented Nuclei (%) [3]: 32% | Population Healthy Nuclei (%) [3]: 57% | Population Hoechst High Intensity Objects (%) [3]: 26% | Population Membrane Permeable-Phenotype (%) [3]: 11% | Population Mitochondria Different-Phenotype (%) [3]: 22% | Population Mitotic Cells (%) [3]: 50% | Population Normal (%) [3]: 73% | Population Pyknosed Nuclei (%) [3]: 10% | Population Tubulin-Different-Phenotype (%) [3]: 89% | Population Apoptotic (%) [4]: 85% | Population Fragmented Nuclei (%) [4]: 11% | Population Healthy Nuclei (%) [4]: 54% | Population Hoechst High Intensity Objects (%) [4]: 8% | Population Membrane Permeable-Phenotype (%) [4]: 21% | Population Mitochondria Different-Phenotype (%) [4]: 96% | Population Mitotic Cells (%) [4]: 14% | Population Normal (%) [4]: 91% | Population Pyknosed Nuclei (%) [4]: 34% | Population Tubulin-Different-Phenotype (%) [4]: 93% | Population Apoptotic (%) [9]: 55% | Population Fragmented Nuclei (%) [9]: 40% | Population Healthy Nuclei (%) [9]: 52% | Population Hoechst High Intensity Objects (%) [9]: 10% | Population Membrane Permeable-Phenotype (%) [9]: 11% | Population Mitochondria Different-Phenotype (%) [9]: 2% | Population Mitotic Cells (%) [9]: 44% | Population Normal (%) [9]: 89% | Population Pyknosed Nuclei (%) [9]: 6% | Population Tubulin-Different-Phenotype (%) [9]: 31% | Population Apoptotic (%) [10]: 66% | Population Fragmented Nuclei (%) [10]: 31% | Population Healthy Nuclei (%) [10]: 66% | Population Hoechst High Intensity Objects (%) [10]: 41% | Population Membrane Permeable-Phenotype (%) [10]: 15% | Population Mitochondria Different-Phenotype (%) [10]: 1% | Population Mitotic Cells (%) [10]: 33% | Population Normal (%) [10]: 58% | Population Pyknosed Nuclei (%) [10]: 2% | Population Tubulin-Different-Phenotype (%) [10]: 51% | Population Apoptotic (%) [11]: 71% | Population Fragmented Nuclei (%) [11]: 31% | Population Healthy Nuclei (%) [11]: 62% | Population Hoechst High Intensity Objects (%) [11]: 35% | Population Membrane Permeable-Phenotype (%) [11]: 8% | Population Mitochondria Different-Phenotype (%) [11]: 13% | Population Mitotic Cells (%) [11]: 28% | Population Normal (%) [11]: 64% | Population Pyknosed Nuclei (%) [11]: 6% | Population Tubulin-Different-Phenotype (%) [11]: 89% | Population Apoptotic (%) [12]: 0% | Population Fragmented Nuclei (%) [12]: 44% | Population Healthy Nuclei (%) [12]: 55% | Population Hoechst High Intensity Objects (%) [12]: 27% | Population Membrane Permeable-Phenotype (%) [12]: 12% | Population Mitochondria Different-Phenotype (%) [12]: 23% | Population Mitotic Cells (%) [12]: 0% | Population Normal (%) [12]: 72% | Population Pyknosed Nuclei (%) [12]: 0% | Population Tubulin-Different-Phenotype (%) [12]: 93%
